{
  "source": "ChEMBL document CHEMBL2331355",
  "about": "“Synthesis, structure activity relationship and mode of action of 3-substitutedphenyl-1-(2,2,8,8-tetramethyl-3,4,9,10-tetrahydro-2H,8H-pyrano[2,3-f]chromen-6-yl)-propenones as novel anticancer agents in human leukaemia HL-60 cells” (Eur J Med Chem, 2013)",
  "assay_type_in_all_cases": "functional",
  "key": {"HL-60 [1]": {"tested_on": "HL-60", "test": "Cell cycle arrest in human HL60 cells assessed as S phase cells at 4 uM after 6 hrs by PI staining-based flow cytometric analysis (reference value: 49%)"}, "HL-60 [2]": {"tested_on": "HL-60", "test": "Cell cycle arrest in human HL60 cells assessed as accumulation of G0/G1 phase cells at 4 uM after 6 hrs by PI staining-based flow cytometric analysis (reference value: 48%)"}, "HL-60 [3]": {"tested_on": "HL-60", "test": "Induction of mitochondrial membrane potential loss in human HL60 cells at 4 uM after 6 hrs by rhodamine-123 staining method (reference value: 7%)"}, "HL-60 [4]": {"tested_on": "HL-60", "test": "Cell cycle arrest in human HL60 cells assessed as G2/M phase cells at 4 uM after 6 hrs by PI staining-based flow cytometric analysis (reference value: 3%)"}, "HL-60 [5]": {"tested_on": "HL-60", "test": "Induction of apoptosis in human HL60 cells at 4 uM after 6 hrs by PI-staining based flow cytometric analysis (reference value: 0.7 %)"}, "PC-3": {"tested_on": "PC-3", "test": "Growth inhibition of human PC3 cells at 10 uM after 48 hrs by MTT assay", "details": "PC-3, 48 h, read-out: GI", "summary_of_the_method": "(§1)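 MTT assay. Suspension or adherent cells were exposed to compound for 48 h. OD was read at 570 nm (reference 620 nm), with untreated control OD set as 100% viability. Results are percent growth inhibition, mean ± SD of three independent experiments.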"}, "HL-60 [6]": {"tested_on": "HL-60", "test": "Growth inhibition of human HL60 cells at 10 uM after 48 hrs by MTT assay", "details": "HL-60, 48 h, read-out: GI", "summary_of_the_method": "as §1"}, "MCF7": {"tested_on": "MCF7", "test": "Growth inhibition of human MCF7 cells at 2 uM after 48 hrs by MTT assay", "details": "MCF7, 48 h, read-out: GI"}},
  "note": "Counter-ions that a name gives are not always drawn.",
  "data": [
    {"smiles": "CC[C@@]1(O)C(=O)OCc2c1cc1n(c2=O)Cc2cc3ccccc3nc2-1", "note": "[CAMPTOTHECIN]", "values": [
      {"measurement": "Activity", "setting": "HL-60 [1]", "value": 6, "unit": "%"},
      {"measurement": "Activity", "setting": "HL-60 [2]", "value": 88, "unit": "%"},
      {"measurement": "Activity", "setting": "HL-60 [3]", "value": 51, "unit": "%"},
      {"measurement": "Activity", "setting": "HL-60 [4]", "value": 6, "unit": "%"},
      {"measurement": "Activity", "setting": "HL-60 [5]", "value": 69, "unit": "%"}
    ]},
    {"smiles": "O=c1[nH]cc(F)c(=O)[nH]1", "note": "[FLUOROURACIL]", "values": [
      {"measurement": "inhibition of growth at 10 µM", "setting": "PC-3", "value": 72, "unit": "%"},
      {"measurement": "inhibition of growth at 10 µM", "setting": "HL-60 [6]", "value": 84, "unit": "%"}
    ]},
    {"smiles": "COc1cccc2c1C(=O)c1c(O)c3c(c(O)c1C2=O)C[C@@](O)(C(=O)CO)C[C@@H]3O[C@H]1C[C@H](N)[C@H](O)[C@H](C)O1", "note": "[DOXORUBICIN HYDROCHLORIDE]", "values": [
      {"measurement": "inhibition of growth at 2 µM", "setting": "MCF7", "value": 90, "unit": "%"}
    ]}
  ]
}
